Bioassay records from PubChem BioAssay.
Most compounds without a hit are left out; they make up all but 1.7% or so of the library.
RanGTP-Impb inh = inhibitors of RanGTP-importin-beta interaction, primary screen, biochemical, FRET, CFP-Ran, YFP-importin-beta, homogeneous | inhibition, % (no concentration beside the values) | actives 1.1% (n = 300,000) | Ran GTPase (GTP-bound) - importin-beta complex | cell-free CFP-Ran/YFP-importin-beta FRET ratio;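 active = more than half of the replicate wells show a fall in the fluorescence ratio signal beyond about 16%, limit read from the data, passing the limit was not always enough; inconclusive = exactly half of the replicate wells pass the set limit; inactive = fewer than half of replicates pass the limit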;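 also: 0% = DMSO wells and 100% = Ran loaded with GDP instead of GTP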
Runt-SMMHC FRET = inhibitors of RUNX1 Runt–CBFb-SMMHC binding, primary screen, biochemical, FRET, Cerulean-Runt, Venus-CBFb-SMMHC, uHTS; Cerulean-Runt/Venus-CBFb-SMMHC FRET ratio 530/480, 1 h; inhibition, % at 20 µM; actives 0.74% (n = 220,000);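 active = mean inhibition across duplicate retests at 20 µM reaching about 50%, limit read from the data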;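 also: 0% = DMSO wells and 100% = wells with excess untagged CBFb-SMMHC; inhibitors lower the FRET ratio by blocking Runt binding to CBFb-SMMHC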
Target sequence (Q01196 whole entry, looked up): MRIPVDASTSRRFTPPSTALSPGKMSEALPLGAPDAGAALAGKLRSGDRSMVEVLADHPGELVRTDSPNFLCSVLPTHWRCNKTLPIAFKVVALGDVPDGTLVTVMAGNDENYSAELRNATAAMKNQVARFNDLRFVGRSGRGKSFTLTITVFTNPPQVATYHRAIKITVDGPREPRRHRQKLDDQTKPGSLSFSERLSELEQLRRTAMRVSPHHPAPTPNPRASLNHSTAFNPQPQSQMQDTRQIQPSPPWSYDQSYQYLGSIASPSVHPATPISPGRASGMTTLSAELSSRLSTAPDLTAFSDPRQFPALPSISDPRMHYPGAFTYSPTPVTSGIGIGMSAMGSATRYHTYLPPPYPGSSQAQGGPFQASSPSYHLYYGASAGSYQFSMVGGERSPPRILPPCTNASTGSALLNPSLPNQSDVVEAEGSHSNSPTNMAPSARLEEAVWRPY
Target sequence (Q13951 whole entry, looked up): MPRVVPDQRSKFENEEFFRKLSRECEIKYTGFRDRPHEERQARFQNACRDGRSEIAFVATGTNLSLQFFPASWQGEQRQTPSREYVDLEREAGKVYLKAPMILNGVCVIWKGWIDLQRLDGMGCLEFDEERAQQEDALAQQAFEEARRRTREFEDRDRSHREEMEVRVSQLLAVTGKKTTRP
Hck Nef HTS = inhibitors of Nef-activated human Hck kinase, primary screen, biochemical, Z-Lyte FRET, 384-well, Hck-YEEI; Tyrosine-protein kinase HCK (Homo sapiens), P08631; Recombinant Hck-YEEI plus Nef, Z-Lyte FRET kinase assay; inhibition, % at 20 µM; actives 0.68% (n = 220,000);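 active = Hck-Nef kinase inhibition above about 50%, limit read from the data; inactive = inhibition below that limit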;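 also: 0% = DMSO with Hck plus Nef and 100% = Hck alone without Nef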
Runt-CBFb FRET = inhibitors of RUNX1 Runt–CBFb binding, primary screen, biochemical, FRET, Cerulean-Runt, Venus-CBFb, uHTS; Runt-related transcription factor 1 (Homo sapiens) + Core-binding factor subunit beta …; Cerulean-Runt/Venus-CBFb FRET ratio 530/480, 1 h; inhibition, % at 20 µM; actives 0.46% (n = 220,000); AID 1496, 2009;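 active = inhibition over about 50% at 20 µM in the single-dose screen, limit read from the data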;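 also: 0% = DMSO wells and 100% = excess unlabeled CBFb competitor control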
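Doses: 20 µM compound in 1% DMSO | Material: Cerulean-labeled Runt domain protein | Amount: Each fluorescent fusion protein 100 nM | Schedule: Two 1 h room-temperature incubations shielded from light | Measured by: FRET fluorescence | Evaluation: Loss of energy transfer signal | Controls: Unlabeled CBFb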
Hck-Nef confirm = retest of Hck:Nef kinase inhibitor hits, confirmation, biochemical, Z-Lyte FRET, 384-well, p-Tyr peptide counterscreen; shares compounds with Hck Nef HTS; Recombinant Hck-YEEI:Nef, Z-Lyte FRET kinase assay; AID 463188, 2010; calls only at 10 µM; actives 28% (n = 1,300);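 active = average inhibition of at least 50%, with Z-scores no higher than 3 in both the phospho-tyrosine peptide and fluorescence counterscreens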
* hit, by the source's call; i = inactive; u = inconclusive; x = no result shown; + = active, no number.

SMILES	RanGTP-Impb inh	Runt-SMMHC FRET	Hck Nef HTS	Runt-CBFb FRET	Hck-Nef confirm
CC(C)N1CC(O)=C(c2nc3ccccc3[nH]2)C1=N	0.3	-2.8	56.1*	0.1	+
O=C(NCC1CCCO1)C(c1cccs1)N(C(=O)c1ccc(CN2CCOCC2)o1)c1ccc(Cl)cc1 (centres undefined)	u	1.2	-0.2	-1.1	x
COc1ccc(CNC(=O)CN(C(=O)CCC(=O)Nc2nccs2)c2ccc3c(c2)OCO3)cc1	-1.5	x	x	x	x
Cc1cc(C(=O)COC(=O)c2cc(O)c3ccccc3c2O)c(C)n1CC1CCCO1 (centres undefined)	x	-30.1	92.8*	4.4	i
Oc1cncc(Cc2ccccc2)c1	-1.6	x	x	x	x
Brc1cc2c(cc1-c1nc3ccccc3s1)OCO2	0.5	x	x	x	x
COc1cccc(C(=O)NC(=S)Nn2cnnc2)c1OC	0.0	-1.4	-1.0	2.0	x
O=C(O)c1ccc(Nc2ncnc3ccccc23)cc1	-0.5	x	x	x	x
CCOc1ccc(/C=C2\SC(=S)N(NS(=O)(=O)c3ccc(C)cc3)C2=O)cc1OC	2.4	-13.4	50.6*	-9.9	+
COC(=O)C1=CN(C)C=C(C(=O)OC)C1c1ccsc1	33.2*	61.3*	52.6*	107.8*	i
CC1CCC2(CC1)NC(=O)N(CC(=O)Nc1sc3c(c1C(N)=O)CCC3)C2=O (centres undefined)	1.7	-5.2	63.8*	1.9	+
COc1cc2[nH]c(=S)n(Cc3cccs3)c(=O)c2cc1OC	u	-4.2	58.9*	-1.2	i
COC(/C=C/Nc1ccc(Cl)cc1)=C(C#N)C#N	26.7*	3.7	17.6	0.3	x
Nc1nc(SCC(=O)Nc2ccccc2C(F)(F)F)[nH]c(=O)c1-c1ccccc1	2.2	-3.4	18.1	-3.2	x
S=c1[nH]nc(-c2cc(-c3ccccc3)n[nH]2)n1/N=C/C=C/c1ccco1	-0.4	11.2	71.3*	26.2	i
O=C(Nc1nnc(SCc2c(Cl)cccc2Cl)s1)c1ccc2ncsc2c1	-0.2	-0.1	110.5*	0.4	+
C/C(=N\NC(=O)c1ccc(O)cc1)c1cccc(NC(=O)c2ccccc2C)c1	-3.1	x	x	x	x
